Measured values reported in ChEMBL document CHEMBL1123095, “Synthesis and biological activity of 6-azacadeguomycin and certain 3,4,6-trisubstituted pyrazolo[3,4-d]pyrimidine ribonucleosides” (1985).
Activity calls are given as the source filed them. The rule behind the calls is not given here.

Legend:
[1] = tested on: Vero; assay: Toxicity level was reported.; type: functional, Chlorocebus sabaeus
[2] = tested on: Vero; assay: In vitro antiviral activity against Parainfluenza type 3 was evaluated.; type: functional; conditions: Chlorocebus sabaeus, read-out: ED50 (the source's name)
[3] = tested on: Vero; assay: In vitro antiviral activity against herpes simplex virus type 2 virus was evaluated.; type: functional; conditions: Chlorocebus sabaeus, read-out: ED50 (the source's name)
[4] = tested on: Vero; assay: In vitro antiviral activity against measles virus was evaluated.; type: functional; conditions: Chlorocebus sabaeus, read-out: ED50 (the source's name)
[5] = tested on: Vero; assay: In vitro antiviral activity against vaccinia virus was evaluated.; type: functional; conditions: Chlorocebus sabaeus, read-out: ED50 (the source's name)
[6] = tested on: L1210; assay: In vitro inhibitory dose against L1210 leukemia cells was evaluated.; type: functional; conditions: Mus musculus, read-out: ID50 (the source's name)
Outline: (§1)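 Murine leukemia L1210 or lymphoid neoplasm P388 cells were grown in RPMI 1640 with 10% fetal bovine serum and 20 mM Hepes. Cells at 1 × 10⁵ cells/mL received filter-sterilized compound dissolved in growth medium, in duplicate at log concentrations from 1×10⁻⁷ to 1×10⁻⁴ M. After 48 h at 37 °C, cells were counted on a Coulter counter. Growth was expressed as percent of untreated control, and ID₅₀ was taken as the concentration giving 50% growth inhibition.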

[7] = tested on: P388; assay: In vitro inhibitory dose against P388 cells was evaluated.; type: functional; conditions: Mus musculus, read-out: ID50 (the source's name); outline: as §1
[8] = tested on: Vero; assay: Toxicity level was reported; None.; type: functional, cell-based; conditions: Chlorocebus sabaeus
[9] = tested on: L1210; assay: Percent inhibition against L1210 cell growth at concentration 10e-4 was reported.; type: functional, Mus musculus; outline: as §1
[10] = tested on: P388; assay: Percent inhibition against P388 cell growth at concentration 10e-4 was reported; Inative at 10^-4M; type: functional, cell-based; conditions: Mus musculus; outline: as §1
[11] = tested on: L1210; assay: In vitro inhibitory dose against L1210 leukemia cells was evaluated; Inactive at 10e-4 concentration; type: functional, cell-based; conditions: Mus musculus; outline: as §1
[12] = tested on: P388; assay: In vitro inhibitory dose against P388 cells was evaluated; Inactive at 10e-4 concentration; type: functional, cell-based; conditions: Mus musculus; outline: as §1
[13] = tested on: Vero; assay: Toxicity level was reported; none; type: functional, cell-based; conditions: Chlorocebus sabaeus
[14] = tested on: L1210; assay: In vitro inhibitory dose against L1210 leukemia cells was evaluated; Inactive at 10^-4M; type: functional, cell-based; conditions: Mus musculus
Outline: (§2)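 L1210 murine leukemia or P388 lymphoid neoplasm cells in RPMI 1640 with 10% fetal bovine serum and 20 mM Hepes, adjusted to 1 × 10⁵ cells/mL. Compounds dissolved in medium, filter-sterilized, tested in duplicate at log concentrations 1×10⁻⁷ to 1×10⁻⁴ M. After 48 h at 37 °C, Coulter cell counts; growth as percent of untreated control; ID₅₀ is the concentration giving 50% growth inhibition.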

[15] = tested on: P388; assay: In vitro inhibitory dose against P388 cells was evaluated; Inactive at 10^-4M; type: functional, cell-based; conditions: Mus musculus; outline: as §2
[16] = tested on: L1210; assay: Percent inhibition against L1210 cell growth at concentration 10e-4 was reported; type: functional, Mus musculus; outline: as §2
[17] = tested on: P388; assay: Percent inhibition against P388 cell growth at concentration 10e-4 was reported; type: functional, Mus musculus; outline: as §2

## Oc1[nH]c(Br)nc2nncc1-2
[1]
  Toxic level: 1.6 mM
[2]
  EC50: > 5000 µM
[3]
  EC50: 1600 µM
[4]
  EC50: > 5000 µM
[5]
  EC50: 430 µM

## CSc1nc(O)c2c(C(N)=O)[nH]nc2n1
[1]
  Toxic level: >0.5 mM
[2]
  EC50: > 500 µM
[3]
  EC50: 85 µM
[4]
  EC50: > 500 µM
[5]
  EC50: 330 µM

## N#Cc1nn(C2O[C@H](CO)[C@@H](O)[C@H]2O)c2nc(N)[nH]c(=O)c12 (some centres undefined)
[6]
  IC50: 22 µM
[7]
  IC50: 21 µM
[8]
  Toxic level: None
[2]
  EC50: 220 µM
[3]
  EC50: 100 µM
[4]
  EC50: 54 µM
[5]
  EC50: 140 µM

## C[S+]([O-])c1nc(O)c2c(Br)[nH]nc2n1 (centres undefined)
[1]
  Toxic level: >0.5 mM
[2]
  EC50: > 5000 µM
[3]
  EC50: 1200 µM
[4]
  EC50: > 5000 µM
[5]
  EC50: 260 µM

## NC(=O)c1[nH]nc2nc(S)nc(O)c12
[8]
  Toxic level: None
[2]
  EC50: 390 µM
[3]
  EC50: 180 µM
[4]
  EC50: > 500 µM

## NC(=S)c1nn(C2O[C@H](CO)[C@@H](O)[C@H]2O)c2nc(N)[nH]c(=O)c12 (some centres undefined)
[9]
  Inhibition: 43%
[10]
  ID50: inactive
[8]
  Toxic level: None
[2]
  EC50: 590 µM
[3]
  EC50: > 5000 µM
[4]
  EC50: 65 µM

## Nc1nc2c(cnn2C2O[C@H](CO)[C@@H](O)[C@H]2O)c(=O)[nH]1 (some centres undefined)
[11]
  ID50: inactive
[12]
  ID50: inactive
[13]
  Toxic level: inactive
[2]
  EC50: > 5000 µM
[3]
  EC50: 1600 µM
[5]
  EC50: 1000 µM

## NC(=O)c1ncn([C@@H]2O[C@H](CO)[C@@H](O)[C@H]2O)n1 [RIBAVIRIN]
[13]
  Toxic level: Non-toxic
[2]
  EC50: 160 µM
[3]
  EC50: 190 µM
[4]
  EC50: 33 µM
[5]
  EC50: 85 µM

## NC(=O)c1c[se]c([C@@H]2O[C@H](CO)[C@@H](O)[C@H]2O)n1
[13]
  Toxic level: inactive
[2]
  EC50: 3.2 µM
[3]
  EC50: 14 µM
[4]
  EC50: 3.2 µM
[5]
  EC50: 9.8 µM

## Oc1[nH]c(Br)nc2nnc(Br)c1-2
[1]
  Toxic level: >0.05 mM
[2]
  EC50: > 5000 µM
[3]
  EC50: > 500 µM
[4]
  EC50: > 5000 µM
[5]
  EC50: 240 µM

## Nc1nc2c(c(C(=O)O)nn2C2O[C@H](CO)[C@@H](O)[C@H]2O)c(=O)[nH]1 (some centres undefined)
[14]
  ID50: inactive
[15]
  ID50: inactive
[8]
  Toxic level: None
[2]
  EC50: > 5000 µM
[3]
  EC50: > 5000 µM
[4]
  EC50: > 5000 µM
[5]
  EC50: > 5000 µM

## COc1nc2c(c(Br)nn2C2O[C@H](CO)[C@@H](O)[C@H]2O)c(=O)[nH]1 (some centres undefined)
[1]
  Toxic level: 2.5 mM
[2]
  EC50: > 2500 µM
[3]
  EC50: 1600 µM
[4]
  EC50: > 2500 µM
[5]
  EC50: 3500 µM

## NC(=O)c1nn(C2O[C@H](CO)[C@@H](O)[C@H]2O)c2nc(N)[nH]c(=O)c12 (some centres undefined)
[16]
  Inhibition: 30%
[17]
  Inhibition: 22%
[8]
  Toxic level: None
[2]
  EC50: > 500 µM
[3]
  EC50: > 500 µM
[4]
  EC50: > 500 µM
[5]
  EC50: > 500 µM

## Nc1nc2c(c(Br)nn2C2O[C@H](CO)[C@@H](O)[C@H]2O)c(=O)[nH]1 (some centres undefined)
[6]
  IC50: 36 µM
[7]
  IC50: 36 µM
[1]
  Toxic level: 1.6 mM
[2]
  EC50: > 5000 µM
[3]
  EC50: 180 µM
[4]
  EC50: 20 µM
[5]
  EC50: 76 µM
